This sample holds only a part of the variants without activity.

Yeast fitness data for 167 variants are collected here from the RNAGym collection of RNA variant scans (doi:10.1126/science.aae0568).

B1: tRNA (parent)
chain: GUUCCGUUGGCGUAAUGGUAACGCGUCUCCCUCCUAAGGAGAAGACUGCGGGUUCGAGUCCCGUACGGAACG

Variants of B1 are the subject of this data set. Kind of data set: yeast fitness relative to wild type (ratio to wild type); higher = fitter; tRNA-Arg(CCU), competitive growth, 37 C, YPD. The procedure, abridged: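 Changes in genotype frequencies gave Darwinian fitness relative to wild type. Frequencies were read by 100-nucleotide paired-end sequencing of gene amplicons before and after pooled Saccharomyces cerevisiae strains, carrying tRNA-Arg(CCU) gene variants at the native locus, were competed in YPD at 37°C for 24 hours in six replicates. A genotype was kept only with ≥ 100 starting reads, and estimates < 0.5 were set to 0.5.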
Consider U13A U32C G63A, for which the yeast fitness stood at 0.572. The same measure for U13A U54C: 0.934. Consider U13C A36G C46A C49A, for which the yeast fitness was at most 0.5. For G12A G25A C62G, the yeast fitness is at most 0.5. G12C C24U: the yeast fitness amounted to 0.651. Consider U13C C22G A36U C62U C66U A69C, for which the yeast fitness is at most 0.5. Turning to G12C C22U U54C C61U, the yeast fitness was determined as 0.532.

On to G12C A15U C33U C49G G58A, for which the yeast fitness is at most 0.5.

In the case of G12C G23C A45U, the yeast fitness is 0.609. G12A G25A C30G G58C C66A: the yeast fitness is at most 0.5.

Consider G12A G68C, for which the yeast fitness came to 0.667.

Regarding G12A G68U, the yeast fitness was found to be 0.863. In the case of G12A U35A G58A, the yeast fitness was determined as 0.524. With U13C G44C G58C, the yeast fitness worked out at 0.661.

Turning to G12C U32G C33G U47C A57C, the yeast fitness is at most 0.5. The same measure for U13A A57C: 0.604; for U13C G68C: 0.877; for U13A G38A C49G G50C A70G: at most 0.5.

With G12C G25C C60A A69U, the yeast fitness was at most 0.5. For the variant G12A G23A U35G A36G C62U A69G, the yeast fitness is at most 0.5. U13G U16G C31G C49U A57G: the yeast fitness is at most 0.5. Regarding U13A C46U, the yeast fitness worked out at 0.875. The same measure for G12A U32G C46A: at most 0.5; for G12C C46U C49G A70U: 0.526. The same measure for U13G A40G G44C C61G: at most 0.5. For G12C G17C, the yeast fitness is 0.637. As for G12C A45C C61A, the yeast fitness came out at 0.686. For the variant G12U G39A C66G, the yeast fitness was at most 0.5.

With G12A U35C G41A G51C, the yeast fitness is at most 0.5. Regarding U13C A65G A70C, the yeast fitness came to 0.744. Turning to G12C U32G C33G G67C, the yeast fitness is at most 0.5. On to G12C U53A, for which the yeast fitness turned out to be 0.594. For U13A U26G C27A G39C A42G G51C C66U A69U, the yeast fitness is at most 0.5. The same measure for U13C C33U A45G G50A C66A A70U: at most 0.5; for U13A G17A G51A C62U G67C: at most 0.5. U13A A21U A42U G44C: the yeast fitness was determined as 0.652.

For G12C C55U C61G, the yeast fitness was at most 0.5.

As for G12C U59A A69C, the yeast fitness was at most 0.5. For U13C A37U C49G the value was at most 0.5; for U13C A20C, 0.903; for U13G U26A A45C A69C, 0.577. With G12A U28G C30G C49U U64C, the yeast fitness is at most 0.5. The same measure for G12C A43U U59A A69G: at most 0.5; for G12U A15G A20C C24G: at most 0.5; for U13A C33G U54A U59A G67A: 0.504. Consider G12C U26A G48A G56C, for which the yeast fitness is at most 0.5. For G12C U19C the value was 0.66.

With G12C A15U C24A, the yeast fitness was found to be 0.528. In the case of G12C C24U U64G, the yeast fitness is at most 0.5. For G12A G48C U54C the value was 0.567; for G12C C46A G68U, at most 0.5; for G12A G38C, 0.869. As for U13A A15U C24U A37U G67C, the yeast fitness came to 0.591. U13A A20G C24U U35C C49U C60A C66G: the yeast fitness was at most 0.5.

In the case of G12C G25A, the yeast fitness stood at 0.848. Regarding U13G C61A C66A, the yeast fitness is at most 0.5. For G12C C30A G48A C55G, the yeast fitness worked out at 0.607.

Take U13A C27G A45G U64A: the yeast fitness turned out to be 0.62. Consider G12A G25A C60A, for which the yeast fitness is at most 0.5. In the case of U13C A15U U16A U19A C34U A57C, the yeast fitness is at most 0.5. Take U13C A43G U53A: the yeast fitness was at most 0.5. Regarding G12A G38C C49U C62U A69U, the yeast fitness amounted to 0.973.

With U13C G51C G67A, the yeast fitness was at most 0.5.

G12C A70U: the yeast fitness was determined as 0.707. For the variant U13A U19A A42U G51C, the yeast fitness was at most 0.5. Take U13A A42U G63A: the yeast fitness was found to be 0.699. For U13C C24U G41A C62A the value was at most 0.5; for G12C C34U C46A, at most 0.5.

Turning to U13C A43U A70G, the yeast fitness was determined as 0.966. Take G12C U19A C27G A65C: the yeast fitness was 0.557. On to U13C U35A A70G, for which the yeast fitness is at most 0.5. For the variant G12C A43G U54C A69C A70C, the yeast fitness was at most 0.5. Regarding U13G C49G, the yeast fitness is 0.823. The same measure for U13G A21C C46U G50A: 0.582; for U13A A21C U35C G39A A42C A43G C46U A65C: 0.55. For G12C U13A G23A A37C C61U the value was 0.586; for U13A C33U A45C C46G U54C A69U, at most 0.5; for G12C U59C C60A, at most 0.5. The same measure for G12C G17A C34G A40U A42U G67C: at most 0.5; for G12C C49U A70U: 0.692. For the variant U13C A15G C29A, the yeast fitness is 0.508. For the variant U13A A40U A43C, the yeast fitness is 0.693. For G12A U19C the value was 0.982; for U13G U16C G63C, at most 0.5; for G12C G17A A20U G58U, at most 0.5. As to U13C C27G G63C, the yeast fitness was determined as 0.548. As to U13A C27U, the yeast fitness came to 0.984. As for U13A A20C A70C, the yeast fitness is at most 0.5. The same measure for U13C A21G C31G A45G: 0.619; for U13C C30G A37U U47C A70G: at most 0.5.

On to U13G C22U G25A, for which the yeast fitness stood at 1.01.

Consider U13A G39A, for which the yeast fitness was found to be 0.782. Turning to U13C C29A A69C, the yeast fitness was determined as 0.576. U13C C31U G44C: the yeast fitness stood at 0.844. G12C A65U: the yeast fitness came to 0.735. For G12A U13C A15C C46G the value was at most 0.5. U13C C31A C49G C61G: the yeast fitness was at most 0.5.

U13C C24U C34U: the yeast fitness was at most 0.5.

Turning to U13C C24U C34G, the yeast fitness is 0.556. With U13A A14U C22A G48C, the yeast fitness was at most 0.5. For the variant U13C A21G G39C G50A U59G C61A C62U, the yeast fitness turned out to be 0.502. With U13A U28C G41A G44A A70U, the yeast fitness is at most 0.5. As to U13C A70C, the yeast fitness came out at 1.09. With U13A G50A, the yeast fitness is 0.806. In the case of G12A U32C U47A C49G C60U, the yeast fitness is at most 0.5. Turning to G12C A57C, the yeast fitness was found to be 0.545. G12A U32G U35A G38C G51C C66U: the yeast fitness is at most 0.5. Turning to U13G C55A, the yeast fitness turned out to be 0.502. As to U13G U19C C61U, the yeast fitness is at most 0.5. Regarding U13A G51A G56A, the yeast fitness was 0.628. Consider G12C A42G A70U, for which the yeast fitness was 0.592. Consider U13A U59A, for which the yeast fitness came to 0.827. With U13C A21C C27U G63A A65G, the yeast fitness was at most 0.5. As to G12C U54A A65C, the yeast fitness was at most 0.5. Consider G12C A43G C61U, for which the yeast fitness is at most 0.5. G12A G25A A70C: the yeast fitness was determined as 0.76. G12C A15G A45G G50C A69C: the yeast fitness was at most 0.5. Turning to U13A C29G A43G, the yeast fitness was at most 0.5. With G12C C27G U35A G52A A57G A69U A70U, the yeast fitness is at most 0.5. For the variant U13G G25C, the yeast fitness stood at 0.797.

In the case of U13A C24U C49G, the yeast fitness is at most 0.5. For G12C A40G G50U C62U, the yeast fitness is at most 0.5.

With G12A G52A, the yeast fitness is 0.688. Regarding U13G G17C C31U, the yeast fitness is at most 0.5. With U13C C30A C31A, the yeast fitness is 0.532. In the case of U13C C31A C46U A70C, the yeast fitness was at most 0.5.

Consider G12C C27A G56C, for which the yeast fitness came out at 0.702. For U13G G41C G51A, the yeast fitness stood at 0.564. For U13A A15G G48A G63A A65C the value was at most 0.5; for G12A U26A C30G C33U, at most 0.5. With U13C C55A, the yeast fitness was found to be 0.611. G12C C31U A65C A69U: the yeast fitness was at most 0.5. For U13A G25C A45G the value was 0.535. For G12A G39C U47A the value was at most 0.5. Turning to U13A A21C A42G, the yeast fitness was 0.502. Regarding U13C C22U A45U, the yeast fitness worked out at 0.713.

G12C C22G G25C G48A: the yeast fitness worked out at 0.915.

For G12C C34G, the yeast fitness was determined as 0.696.

For the variant G12C C33A, the yeast fitness was 0.682. With U13C C27A C61A, the yeast fitness was at most 0.5. For U13C C22A G23C C34U A36G A40U, the yeast fitness was at most 0.5.

For G12C A20U C33U C66U, the yeast fitness is at most 0.5. The same measure for U13A C55A C60G C62G: at most 0.5; for U13A C34A A37G: at most 0.5. U13C G48A C62A: the yeast fitness came out at 0.689. With G12C U47A A70G, the yeast fitness came to 0.554.

In the case of G12A U28G C33G, the yeast fitness was at most 0.5. As to G12A U35G G58A G68A, the yeast fitness is at most 0.5. G12C C31A A40C C62U: the yeast fitness was at most 0.5. The same measure for U13G C46G: 1.12. Regarding U13A A69C, the yeast fitness came out at 0.988. With G12A U19C G23C G67C, the yeast fitness is at most 0.5.

Consider U13G A42C U47A G67C, for which the yeast fitness is at most 0.5. G12C U47G C49A A69U: the yeast fitness is at most 0.5. For U13A A15C C33G C49U A69C the value was at most 0.5; for U13G C22U G63A, 0.707.

Regarding G12A G48C, the yeast fitness was 0.754. Regarding G12C C24G U35C, the yeast fitness is at most 0.5.

As to G12U A57C, the yeast fitness was at most 0.5. The same measure for U13A G41C G52A: at most 0.5. For U13C A43G G50C G67A the value was at most 0.5; for G12A U59A, 0.8.

As to U13G A69U, the yeast fitness is 0.931. On to U13C U59A, for which the yeast fitness turned out to be 0.768. Consider U13C U59C, for which the yeast fitness is 0.858. For G12A U19C A21U G58C the value was 0.94. U13A A15G C66U: the yeast fitness stood at 0.644.
